Article PMC11000255 (Journal of the American Chemical Society, 2024)
Values belong to the compound of their own block, whether it stands above or below them.

How the values were obtained:
prohibitin-2 (PHB2) = prohibitin-2 (PHB2) (Homo sapiens, UniProt Q99623); experiment: TMT18plex lysine ligandability profiling, PHB2; format: binding; conditions: 100 μM, 8 h, breast cancer cells
Summary of the method: (§1)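 Live MDA-MB-231 or MDA-MB-436 breast cancer cells were exposed to the test compound (100 µM, 8 h) or DMSO vehicle. Lysates (soluble and insoluble fractions) were chased with a desthiobiotin-tagged lysine-specific STP ester probe, trypsin-digested, streptavidin-enriched and quantified by TMTpro-18plex. Lysines had to be quantified in all biological triplicates and TMT channels. A lysine counted as liganded at ≥60% loss of probe enrichment relative to DMSO.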

stathmin (STMN1) = stathmin (STMN1) (Homo sapiens, UniProt P16949); experiment: TMT18plex lysine ligandability profiling, STMN1; format: binding; conditions: 100 μM, 8 h, breast cancer cells
Summary of the method: as §1

[1] = target: mitochondrial citrate synthase (CS) (Homo sapiens, UniProt O75390); experiment: TMT18plex lysine ligandability profiling, CS; format: binding; conditions: MDA-MB-231 cells
Summary of the method: as §1

MDA-MB-231 cells [2] = experiment: in-gel fluorescence profiling of clickable probes; format: cell-based, human; conditions: in MDA-MB-231 cells
annexin A4 (ANXA4) = annexin A4 (ANXA4) (Homo sapiens, UniProt P09525); experiment: TMT18plex lysine ligandability profiling, ANXA4; format: binding; conditions: liganded = ≥60% reduction in probe enrichment; single meroterpenoid
Summary of the method: as §1

[3] = format: physicochemical; conditions: excess of butylamine; for fold increased half-life / diminished rate compared to salicylaldehyde: vs salicylaldehyde
ionization constants = format: physicochemical
WT-IDH2 = WT-IDH2 (Homo sapiens, UniProt P48735); experiment: oxidative IDH2 activity; format: biochemical
Summary of the method: (§2)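 HEK293T lysates expressed recombinant IDH2: WT, K299 mutants, K413R, or double K299R/K413R. Lysate was preincubated with the test compound (single-point 100 µM, or a dose series; 1 h, 37 °C). α-KG production from D-(+)-threo-isocitrate (1.3 mM, 1 h, 25 °C) was measured.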

WT-PFKM = WT-PFKM (Homo sapiens, UniProt P08237); experiment: F6P phosphorylation assay, WT-PFKM in HEK293T cell lysates; format: biochemical
Summary of the method: (§3)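 Epitope-tagged WT-PFKM or K678R-PFKM was recombinantly expressed in HEK293T cells and used as lysate. Lysate was preincubated with the test compound (single-point 100 µM, or a dose series; 2 h, 37 °C).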

R140Q-IDH2 = R140Q-IDH2 (Homo sapiens, UniProt P48735, R140Q); experiment: reductive activity; format: biochemical
Summary of the method: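 Lysates of HEK293T cells expressed recombinant R140Q-IDH2, alone or with K299R or K299R/K413R added. Lysate was preincubated with the test compound (single-point 100 µM, or a dose series; 2 h, 20 °C). 2-HG production from α-KG substrate (0.6 mM, 1 h, 25 °C) was measured.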

WT-ABHD12 = target: T1, WT-ABHD12 (Homo sapiens, UniProt Q8N2K0); experiment: LC/MS-based LPS hydrolysis assay, WT-ABHD12 in HEK293T cell lysates; format: biochemical
T1 sequence (Q8N2K0 1-398): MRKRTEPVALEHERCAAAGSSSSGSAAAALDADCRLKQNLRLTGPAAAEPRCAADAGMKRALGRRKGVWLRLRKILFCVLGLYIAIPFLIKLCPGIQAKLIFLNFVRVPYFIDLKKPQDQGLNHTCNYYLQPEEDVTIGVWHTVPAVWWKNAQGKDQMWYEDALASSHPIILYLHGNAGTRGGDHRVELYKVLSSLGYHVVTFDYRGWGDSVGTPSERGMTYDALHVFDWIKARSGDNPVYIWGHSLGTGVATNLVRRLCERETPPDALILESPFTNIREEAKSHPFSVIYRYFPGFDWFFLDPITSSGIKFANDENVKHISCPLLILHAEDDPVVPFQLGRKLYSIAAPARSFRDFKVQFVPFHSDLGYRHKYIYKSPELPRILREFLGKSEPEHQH
Summary of the method: (§4)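 Recombinant ABHD12 (WT, S246A and K373 mutants) was expressed in HEK293T cells and used as cell lysate. Lysate was preincubated with the test compound (single-point 100 µM, or a dose series; 1 h, 37 °C), then given 17:1 LPS substrate (100 µM, 20 min, 37 °C).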

K299R/K413R-IDH2 = K299R/K413R-IDH2 (Homo sapiens, UniProt P48735, K299R/K413R); experiment: oxidative IDH2 activity, K299R/K413R-IDH2 in HEK293T cell lysates; format: biochemical
transthyretin (TTR) = transthyretin (TTR) (Homo sapiens, UniProt P02766); experiment: TMT18plex lysine ligandability profiling, TTR; format: binding; conditions: liganded = ≥60% reduction in probe enrichment; single meroterpenoid
Summary of the method: as §1

ABHD12 [4] = target: T2, ABHD12 (Homo sapiens, UniProt Q8N2K0); experiment: TMT18plex lysine ligandability profiling, ABHD12; format: binding; conditions: both MDA-MB-231 and MDA-MB-436 cell lines
T2 sequence (Q8N2K0 1-398): T1 sequence (Q8N2K0 1-398)
Summary of the method: as §1

IDH2 = IDH2 (Homo sapiens, UniProt P48735); experiment: immunoblotting analysis of IDH2 homodimerization
Summary of the method: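 Flag-tagged WT- and R140Q-IDH2, with K299 and K413 mutants, were recombinantly expressed in HEK293T cells. Lysates were treated with the test compound, and IDH2 homodimer formation was read by immunoblot.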

K373R-ABHD12 = K373R-ABHD12 (Homo sapiens, UniProt Q8N2K0, K373R); experiment: LC/MS-based LPS hydrolysis assay, K373R-ABHD12 in HEK293T cell lysates; format: biochemical
Summary of the method: as §4

K413R-IDH2 = K413R-IDH2 (Homo sapiens, UniProt P48735, K413R); experiment: oxidative IDH2 activity, K413R-IDH2 in HEK293T cell lysates; format: biochemical
Summary of the method: as §2

K299R-IDH2 = K299R-IDH2 (Homo sapiens, UniProt P48735, K299R); experiment: oxidative IDH2 activity, K299R-IDH2 in HEK293T cell lysates; format: biochemical
Summary of the method: as §2

MDA-MB-231 cells [5] = experiment: untargeted lipidomics profiling of treated cells; format: cell-based, human; conditions: 100 μM, 8 h
ABHD12 [6] = target: T2, ABHD12; experiment: immunoblot analysis of high-molecular-weight ABHD12 aggregates; conditions: recombinant ABHD12, immunoblot
Summary of the method: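 Flag-tagged WT and K373R ABHD12 expressed recombinantly in HEK293T cells; lysates treated with increasing test compound, then labeled with TAMRA-FP. Read-out by in-gel fluorescence plus Western blot, tracking monomeric and high-molecular-weight ABHD12 bands.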

K678R-PFKM = K678R-PFKM (Homo sapiens, UniProt P08237, K678R); experiment: F6P phosphorylation assay, K678R-PFKM in HEK293T cell lysates; format: biochemical
Summary of the method: as §3

[7] = phenolic core of ubiquinol; cited from earlier work
OCIAD2 = OCIAD2 (Homo sapiens, UniProt Q56VL3); experiment: TMT18plex lysine ligandability profiling, OCIAD2; format: binding; conditions: 100 μM, 8 h
Summary of the method: as §1

Chain of OCIAD2 (Q56VL3 whole entry): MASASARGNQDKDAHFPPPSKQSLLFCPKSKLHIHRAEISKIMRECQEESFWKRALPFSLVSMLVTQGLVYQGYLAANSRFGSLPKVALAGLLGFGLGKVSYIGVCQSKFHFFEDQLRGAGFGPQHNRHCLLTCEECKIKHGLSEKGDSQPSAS
Chain of WT-PFKM (P08237 whole entry): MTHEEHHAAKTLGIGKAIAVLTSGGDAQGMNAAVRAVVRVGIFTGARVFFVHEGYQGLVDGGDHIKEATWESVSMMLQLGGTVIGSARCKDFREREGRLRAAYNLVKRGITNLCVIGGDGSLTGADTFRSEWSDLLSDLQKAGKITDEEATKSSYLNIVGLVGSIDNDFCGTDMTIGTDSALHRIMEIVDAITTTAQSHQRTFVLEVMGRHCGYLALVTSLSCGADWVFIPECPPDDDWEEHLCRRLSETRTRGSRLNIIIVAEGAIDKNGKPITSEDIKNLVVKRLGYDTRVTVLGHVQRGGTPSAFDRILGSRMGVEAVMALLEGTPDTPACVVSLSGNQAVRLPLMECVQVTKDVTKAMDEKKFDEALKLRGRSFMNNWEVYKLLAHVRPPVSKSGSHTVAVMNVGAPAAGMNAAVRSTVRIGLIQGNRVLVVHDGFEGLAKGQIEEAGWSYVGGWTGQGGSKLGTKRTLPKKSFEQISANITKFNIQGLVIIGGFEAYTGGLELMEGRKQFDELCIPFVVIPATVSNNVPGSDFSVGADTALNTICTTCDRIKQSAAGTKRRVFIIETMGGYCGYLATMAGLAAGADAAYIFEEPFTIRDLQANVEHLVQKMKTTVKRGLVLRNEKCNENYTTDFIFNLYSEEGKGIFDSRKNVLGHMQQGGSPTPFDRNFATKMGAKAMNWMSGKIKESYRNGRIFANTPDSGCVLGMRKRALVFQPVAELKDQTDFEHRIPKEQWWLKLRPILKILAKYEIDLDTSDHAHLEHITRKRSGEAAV
Chain of prohibitin-2 (PHB2) (Q99623 whole entry): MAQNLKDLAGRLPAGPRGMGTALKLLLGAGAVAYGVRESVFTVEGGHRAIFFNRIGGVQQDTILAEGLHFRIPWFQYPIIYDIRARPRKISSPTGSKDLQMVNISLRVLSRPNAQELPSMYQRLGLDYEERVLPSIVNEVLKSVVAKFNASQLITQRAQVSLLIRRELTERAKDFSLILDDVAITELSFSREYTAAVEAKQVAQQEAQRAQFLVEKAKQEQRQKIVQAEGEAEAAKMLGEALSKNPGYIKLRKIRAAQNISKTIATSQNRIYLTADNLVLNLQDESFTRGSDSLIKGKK
Chain of stathmin (STMN1) (P16949 whole entry): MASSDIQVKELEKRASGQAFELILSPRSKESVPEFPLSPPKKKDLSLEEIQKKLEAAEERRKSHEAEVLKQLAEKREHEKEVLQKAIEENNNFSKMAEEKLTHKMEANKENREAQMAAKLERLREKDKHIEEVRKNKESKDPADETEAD
Chain of K299R/K413R-IDH2 (P48735 40-452 K299R/K413R): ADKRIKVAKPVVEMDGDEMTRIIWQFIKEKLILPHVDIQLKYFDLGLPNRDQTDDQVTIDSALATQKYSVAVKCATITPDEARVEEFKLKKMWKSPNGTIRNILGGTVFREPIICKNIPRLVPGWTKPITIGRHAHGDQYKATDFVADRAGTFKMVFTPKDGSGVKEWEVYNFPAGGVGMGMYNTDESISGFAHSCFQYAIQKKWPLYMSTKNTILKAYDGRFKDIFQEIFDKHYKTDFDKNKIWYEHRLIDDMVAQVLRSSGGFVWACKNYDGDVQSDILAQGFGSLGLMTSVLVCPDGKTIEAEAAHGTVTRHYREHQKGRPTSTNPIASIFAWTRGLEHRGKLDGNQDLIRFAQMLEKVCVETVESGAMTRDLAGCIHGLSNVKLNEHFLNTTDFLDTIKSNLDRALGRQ
Chain of WT-IDH2 (P48735 40-452): as the sequence (P48735 40-452 K299R/K413R) above, with R260K, R374K counted along it
Chain of R140Q-IDH2 (P48735 40-452 R140Q): as the sequence (P48735 40-452 K299R/K413R) above, with R101Q, R260K, R374K counted along it
Chain of K373R-ABHD12 (Q8N2K0 whole entry K373R): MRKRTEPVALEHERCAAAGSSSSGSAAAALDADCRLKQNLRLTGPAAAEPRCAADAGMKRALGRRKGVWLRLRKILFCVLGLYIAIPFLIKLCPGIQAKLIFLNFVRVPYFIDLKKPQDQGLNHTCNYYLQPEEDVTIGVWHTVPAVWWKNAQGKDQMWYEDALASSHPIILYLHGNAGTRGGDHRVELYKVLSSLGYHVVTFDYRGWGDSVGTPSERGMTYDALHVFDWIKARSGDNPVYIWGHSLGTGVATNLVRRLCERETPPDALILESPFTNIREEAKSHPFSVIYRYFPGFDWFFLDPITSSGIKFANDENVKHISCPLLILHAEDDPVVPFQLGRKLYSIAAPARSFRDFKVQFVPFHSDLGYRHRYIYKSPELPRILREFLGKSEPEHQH
Chain of K299R-IDH2 (P48735 40-452 K299R): as the sequence (P48735 40-452 K299R/K413R) above, with R374K counted along it
Chain of K678R-PFKM (P08237 whole entry K678R): as the sequence (P08237 whole entry) above, with K678R counted along it
Chain of K413R-IDH2 (P48735 40-452 K413R): as the sequence (P48735 40-452 K299R/K413R) above, with R260K counted along it
Chain of annexin A4 (ANXA4) (P09525 whole entry): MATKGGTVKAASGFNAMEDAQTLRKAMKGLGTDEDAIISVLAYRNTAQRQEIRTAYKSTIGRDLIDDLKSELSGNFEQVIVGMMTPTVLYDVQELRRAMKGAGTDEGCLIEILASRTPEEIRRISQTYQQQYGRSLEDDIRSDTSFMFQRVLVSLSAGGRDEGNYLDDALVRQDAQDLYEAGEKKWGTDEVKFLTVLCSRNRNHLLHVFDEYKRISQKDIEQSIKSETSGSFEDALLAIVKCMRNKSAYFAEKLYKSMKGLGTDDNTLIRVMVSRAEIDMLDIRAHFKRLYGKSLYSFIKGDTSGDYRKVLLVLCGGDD
Chain of IDH2 (P48735 40-452): as the sequence (P48735 40-452 K299R/K413R) above, with R260K, R374K counted along it
Chain of mitochondrial citrate synthase (CS) (O75390 28-466): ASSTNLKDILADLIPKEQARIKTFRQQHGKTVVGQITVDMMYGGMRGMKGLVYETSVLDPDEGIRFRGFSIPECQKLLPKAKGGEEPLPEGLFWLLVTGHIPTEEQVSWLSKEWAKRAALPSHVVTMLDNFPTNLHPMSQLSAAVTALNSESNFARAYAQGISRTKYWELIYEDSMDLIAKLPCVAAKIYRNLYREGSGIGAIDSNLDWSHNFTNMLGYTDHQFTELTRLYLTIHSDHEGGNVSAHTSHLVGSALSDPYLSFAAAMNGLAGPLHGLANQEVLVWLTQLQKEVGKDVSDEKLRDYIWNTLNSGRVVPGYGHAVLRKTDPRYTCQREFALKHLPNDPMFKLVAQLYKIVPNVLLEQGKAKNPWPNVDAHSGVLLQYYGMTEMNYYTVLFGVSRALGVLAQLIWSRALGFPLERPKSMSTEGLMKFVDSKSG

- ligandability of K24 in PHB2 (prohibitin-2 (PHB2)): 61%
- ligandability of K128 in STMN1 (stathmin (STMN1)): 11%
Compound: CC(C)CC(=O)c1c(O)c(C=O)c2c(c1O)C[C@H]1C[C@H]3C[C@H](C3(C)C)[C@@]1(C)O2 [(−)-euglobal-G2]

- engagement of K76 in CS [1]: exclusively targeted
Compound: CC(C)CC(=O)c1c(O)c(C=O)c2c(c1O)CC[C@@]1(CC[C@H]3C[C@@H]1C3(C)C)O2 [(−)-euglobal-G3]

- engagement of K246 in ANXA4 (annexin A4 (ANXA4)): exclusively targeted
Compound: CC(C)CC(=O)c1c(O)c(C=O)c(O)c2c1O[C@@]1(CC2)CC[C@H]2C[C@@H]1C2(C)C [(−)-euglobal-G4]
- competitive blockade of azide probe (−)-11 labeling (MDA-MB-231 cells [2]): blockade of probe (−)-11 labeling for a subset of protein targets in a dose-dependent manner

Compound: O=Cc1ccccc1 [benzaldehyde]
- fold increased half-life / diminished rate compared to salicylaldehyde [3]: 10 fold

- pKa (ionization constants): 10.9
Compound: Cc1c(O)c(C=O)c(O)c(C(=O)CC(C)C)c1O [grandinol]
- fold diminished rate compared to jensenone ([3]; vs jensenone): 30 fold

- IC50 (WT-IDH2): 20.9 µM
- effect on IDH2 oxidative activity (WT-IDH2; 100 μM, 1 h, 37 °C): complete functional inhibition
- IC50 (WT-PFKM): 10.8 µM
- inhibitory effect on catalytic activity of PFKM (WT-PFKM; 100 μM, 2 h, 37 °C, among the meroterpenoids assessed): most pronounced inhibitory effects
- IC50 (R140Q-IDH2): 26.2 µM
- effect on reductive activity (2-HG production) (R140Q-IDH2; 100 μM, 2 h, 20 °C): fully abolished the reductive activity
- IC50 (WT-ABHD12): 32.6 µM
- residual ABHD12 LPS hydrolysis activity (WT-ABHD12; 100 μM, 1 h, 37 °C, 17:1 LPS substrate): 23%
- IC50 (K299R/K413R-IDH2): > 100 µM
- pKa (ionization constants): 10.5
- engagement of K35 in TTR (transthyretin (TTR)): selectively engaged
- ligandability of K373 in ABHD12 (ABHD12 [4]): 76%
- IC50 (K373R-ABHD12): 45.7 µM
- IC50 (K413R-IDH2): 21.4 µM
- IC50 (K299R-IDH2): 29.8 µM
- IC50 (K678R-PFKM): > 100 µM
Compound: CC(C)CC(=O)c1c(O)c(C=O)c(O)c(C=O)c1O [jensenone]
- oxidative activity following treatment (K299R/K413R-IDH2; double mutant K299R/K413R-IDH2, 100 μM, 1 h, 20 °C): essentially preserved its oxidative activity
- IDH2 homodimerization (IDH2): unexpected induction of IDH2 homodimerization
- levels of monoacylglycerophosphoserine LPS(18:0) (MDA-MB-231 cells [5]): significantly elevated levels
- levels of stearic acid FA(18:0) (MDA-MB-231 cells [5]): concurrent reduction
- formation of high-molecular-weight ABHD12 aggregates (ABHD12 [6]): marked reduction in the monomeric form of ABHD12 and a concomitant increase in high-molecular-weight ABHD12 aggregates

Compound: O=Cc1c(O)cc(O)cc1O [phloroglucinaldehyde]
- fold increased half-life / diminished rate compared to salicylaldehyde [3]: 80 fold

Compound: COc1c(O)c(C)c(C/C=C(\C)CC/C=C(\C)CC/C=C(\C)CC/C=C(\C)CC/C=C(\C)CC/C=C(\C)CC/C=C(\C)CC/C=C(\C)CC/C=C(\C)CCC=C(C)C)c(O)c1OC [ubiquinol]
- calculated pKa1 [7]: 5.31
- calculated pKa2 [7]: 10.86

- ligandability of K24 in PHB2 (prohibitin-2 (PHB2)): 26%
- ligandability of K128 in STMN1 (stathmin (STMN1)): 67%
- ligandability of K99 in OCIAD2 (OCIAD2; MDA-MB-231 cells): 92%
- ligandability of K99 in OCIAD2 (OCIAD2; MDA-MB-436 cells): 49%
Compound: (+)-euglobal-G2
